Results on 9 compounds are retold here after ChEMBL document CHEMBL3860034, “Development of Potent and Selective S. aureus Sortase A Inhibitors Based on Peptide Macrocycles” (ACS Med Chem Lett, 2016).

The source made the active and inactive calls. No cut-off for these calls is given here. *1 amine or outer side, *2 acyl side, *3 side chain or, on linkers, in order; H or OH if unused. Where a SMILES comes first, the peptide text is derived from it. Bridges are numbered along the chain shown (N, C = ends). TBMB = c1c(C[*:1])cc(C[*:3])cc1C[*:2]

Experiment [1] deals with T1, Sortase A (Staphylococcus aureus, UniProt Q9S446).
T1 sequence (Q9S446 whole entry): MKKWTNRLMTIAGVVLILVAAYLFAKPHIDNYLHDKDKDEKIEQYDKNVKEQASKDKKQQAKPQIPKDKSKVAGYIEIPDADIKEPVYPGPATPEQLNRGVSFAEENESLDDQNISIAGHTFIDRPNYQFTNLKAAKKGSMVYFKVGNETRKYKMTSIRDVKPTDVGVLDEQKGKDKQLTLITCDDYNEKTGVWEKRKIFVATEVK
Description: Inhibition of Staphylococcus aureus His6-biotinylated SrtA expressed in Escherichia coli XL1-blue using Dabcyl-LPETG-Edans as substrate assessed as residual activity by fluorescence assay. A digest of the protocol:
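(His)6-SrtA26−206 from E. coli XL1-blue, purified by Ni affinity and gel filtration. Enzyme at 2.5 μM incubated with varied peptide concentrations (up to 300 μM). Residual activity measured with 20 μM Dabcyl-LPETG-Edans and 200 μM triglycine in 50 mM Tris-Cl pH 7.4, 150 mM NaCl, 5 mM CaCl2, 0.1% BSA, 37 °C. Fluorescence read at ex 350/em 480 nm. Ki from Supporting Information equations; at least three measurements.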

Experiment [2] has as its target T1, Sortase A. The experiment in a line: Binding affinity to Staphylococcus aureus His6-biotinylated SrtA expressed in Escherichia coli XL1-blue using fluorescein-tagged compound after 15 mins by fluorescence polarization. A digest of the protocol:
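Serial dilutions of SrtA mixed with 200 nM fluorescein-labeled bicyclic peptide in 50 mM Tris-Cl pH 7.4, 150 mM NaCl, 5 mM CaCl2; 15 min at room temperature. Fluorescence polarization read at 485 nm excitation / 535 nm emission. Kd obtained by nonlinear regression of polarization against total SrtA concentration.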
For orientation: Polarisation of emitted light reports the rotation of a fluorescent probe.

Experiment [3] concerns the target Urokinase-type plasminogen activator (Homo sapiens, UniProt P00749). Description: Inhibition of human uPA using fluorogenic Z-Gly-Gly-Arg-AMC as substrate.
Experiment [4] can be described thus: Inhibition of recombinant Staphylococcus aureus SrtA N24 deletion mutant by using abz-LPATG-dnp as substrate.
In experiment [5] the target is T2, Sortase A (Staphylococcus aureus) (UniProt Q9S446).
T2 sequence (whole entry): T1 sequence (Q9S446 whole entry)
The experiment in a line: (§1) Inhibition of SrtA-mediated incorporation of Fluo-GSLPETGGS substrate to cell wall of Staphylococcus aureus Newman after 24 hrs by fluorescence assay. Conditions: Staphylococcus aureus subsp. aureus str. Newman.

For experiment [6], the target named is T1, Sortase A. Described as §1. On the set-up: species or system Staphylococcus aureus subsp. aureus str. Newman.
Experiment [7] deals with Staphylococcus aureus. Description: Induction of Fluo-GSLPETGGS substrate transfer to cell wall of SrtA knockout Staphylococcus aureus SKM12 at 1 mM after 24 hrs by fluorescence assay. It counts as functional.

Usually Ki stands for a dissociation constant, usually derived from enzyme kinetics or from competition with a known ligand. The Kd is a measure of binding affinity in units of concentration. A higher Kd goes with a looser complex. As for `CC(C)C[C@@H]1NC(=O)[C@H](CCC(N)=O)NC(=O)[C@@H]2CCCN2C(=O)[C@@H](NC(=O)[C@H](C)N)CSCc2cc3cc(c2)CSC[C@H](NC(=O)[C@@H]2CCCN2C(=O)[C@@H]2CCCN2C1=O)C(=O)N[C@@H](CCCNC(=N)N)NC(=O)[C@H](C(C)C)NC(=O)[C@H](CO)C(=O)N[C@H](C(=O)NCC(N)=O)CSC3`, in experiment [1], the Ki was 4.3 µM. The same compound yielded a Kd in experiment [2] of 8.8 µM.
Consider `CC(C)[C@@H]1NC(=O)[C@H](CCC(=O)O)NC(=O)[C@H](Cc2ccc(O)cc2)NC(=O)[C@H](CCCNC(=N)N)NC(=O)[C@@H](CO)NC(=O)[C@H](NC(=O)[C@H](C)N)CSCc2cc3cc(c2)CSC[C@@H](C(=O)NCC(N)=O)NC(=O)[C@@H](C)NC(=O)[C@H](CO)NC(=O)CNC(=O)[C@H](CCCNC(=N)N)NC(=O)CNC(=O)[C@H](CCCNC(=N)N)NC(=O)[C@H](CSC3)NC(=O)[C@H](CC(=O)O)NC1=O`, for which the affinity in experiment [3], expressed as Ki, was 0.053 µM.
By IC50 is commonly meant the point on the concentration scale where inhibition reaches its midpoint. Turning to `O=S(=O)(O)c1cccc(-c2nn3c(-c4ccncc4)nnc3s2)c1`, the IC50 in experiment [4] is 9.3 µM.
Consider `CC(C)C[C@@H]1NC(=O)[C@H](CCC(N)=O)NC(=O)[C@@H]2CCCN2C(=O)[C@@H]2CSCc3cc(cc(c3)CSC[C@@H](C(=O)NCC(=O)O)NC(=O)[C@@H]3CCCN3C(=O)[C@@H]3CCCN3C1=O)CSC[C@H](NC(=O)[C@H](C)N)C(=O)N[C@@H](Cc1c[nH]cn1)C(=O)N[C@@H](CO)C(=O)N[C@@H](CCCNC(=N)N)C(=O)N2` (H-ACHSRCPQLPPCG-OH; linker 2-6-12 via TBMB), for which, in experiment [1], the Ki was 1.1 µM. The inhibition entry in experiment [5] was “Dose-dependent effect”. In experiment [6], this compound showed an IC50 of 167 µM. Also, the result in experiment [7] was Active.
With `CC(C)C[C@@H]1NC(=O)[C@H](CCC(N)=O)NC(=O)[C@@H](NC(=O)[C@H](C)N)CSCc2cc3cc(c2)CSC[C@H](NC(=O)[C@@H]2CCCN2C(=O)[C@@H]2CCCN2C(=O)[C@H](CC(C)C)NC1=O)C(=O)N1CCC[C@H]1C(=O)N[C@@H](Cc1ccccc1)C(=O)N[C@@H](CC(N)=O)C(=O)N[C@H](C(=O)NCC(N)=O)CSC3` (H-ACQLLPPCPFNCG-NH2; linker 2-8-12 via TBMB), the Ki in experiment [1] amounted to 19.3 µM.
Still for that read-out and setting: in the case of `CC(C)C[C@@H]1NC(=O)[C@H](CCC(N)=O)NC(=O)[C@H](CCCNC(=N)N)NC(=O)[C@@H](NC(=O)[C@H](C)N)CSCc2cc3cc(c2)CSC[C@H](NC(=O)[C@@H]2CCCN2C(=O)[C@@H]2CCCN2C1=O)C(=O)N[C@@H](CO)C(=O)N[C@@H](Cc1ccccc1)C(=O)N[C@@H](CCC(=O)O)C(=O)N[C@H](C(=O)NCC(N)=O)CSC3` (H-ACRQLPPCSFECG-NH2; linker 2-8-12 via TBMB) it was 11.6 µM.
As for `CC(C)C[C@@H]1NC(=O)[C@H]([C@@H](C)O)NC(=O)[C@@H](NC(=O)[C@H](C)N)CSCc2cc3cc(c2)CSC[C@H](NC(=O)[C@@H]2CCCN2C(=O)[C@@H]2CCCN2C(=O)[C@H](CC(C)C)NC1=O)C(=O)N[C@@H]([C@@H](C)O)C(=O)N1CCC[C@H]1C(=O)N[C@@H](CC(=O)O)C(=O)N[C@@H](CCC(N)=O)C(=O)N[C@H](C(=O)NCC(N)=O)CSC3` (H-ACTLLPPCTPDQCG-NH2; linker 2-8-13 via TBMB), in experiment [1], the Ki was determined as 32.1 µM.
Take `CC(C)C[C@@H]1NC(=O)[C@H](CCC(N)=O)NC(=O)[C@@H]2CCCN2C(=O)[C@@H]2CSCc3cc(cc(c3)CSC[C@@H](C(=O)NCC(N)=O)NC(=O)[C@@H]3CCCN3C(=O)[C@@H]3CCCN3C1=O)CSC[C@H](NC(=O)[C@H](C)N)C(=O)N[C@@H]([C@@H](C)O)C(=O)N[C@@H](CCC(N)=O)C(=O)N[C@@H](CCCNC(=N)N)C(=O)N2` (H-ACTQRCPQLPPCG-NH2; linker 2-6-12 via TBMB): in experiment [1], the Ki was determined as 2.4 µM. The Kd in experiment [2] was found to be 1.5 µM.
For `CC(C)C[C@@H]1NC(=O)[C@H](CCC(N)=O)NC(=O)[C@@H]2CCCN2C(=O)[C@@H]2CSCc3cc(cc(c3)CSC[C@@H](C(=O)NCC(=O)O)NC(=O)[C@@H]3CCCN3C(=O)[C@@H]3CCCN3C1=O)CSC[C@H](NC(=O)[C@H](C)N)C(=O)N[C@@H]([C@@H](C)O)C(=O)N[C@@H](CO)C(=O)N[C@@H](CCCNC(=N)N)C(=O)N2` (H-ACTSRCPQLPPCG-OH; linker 2-6-12 via TBMB), the Ki in experiment [1] is 1.8 µM.
